Source: ChEMBL document CHEMBL4028861, “Selective Nonsteroidal Glucocorticoid Receptor Modulators for the Inhaled Treatment of Pulmonary Diseases” (J Med Chem, 2017)
In brackets after ≈: the same amount, converted by molar mass.

What was measured:
[1] = Intrinsic clearance in human hepatocytes assessed per million cells; assay type: ADME, cell-based, Hepatocyte; details: read-out: CLH
[2] = Lipophilicity, log D of the compound by chromatography; assay type: physicochemical
[3] = Drug degradation in human hepatocytes at 10 uM up to 120 mins by LC-MS/MS analysis; assay type: ADME, cell-based, Hepatocyte; details: 2 h
[4] = Drug degradation in rat hepatocytes at 10 uM up to 120 mins by LC-MS/MS analysis; assay type: ADME, cell-based, Hepatocyte; details: 2 h
[5] = Drug degradation in dog hepatocytes at 10 uM up to 120 mins by LC-MS/MS analysis; assay type: ADME, cell-based, Canis lupus familiaris, Hepatocyte; details: 2 h
[6] = Drug degradation in human hepatocytes assessed as 5-hydroxy-indazole formation at 10 uM up to 120 mins by LC-MS/MS analysis; assay type: ADME, cell-based, Hepatocyte; details: 2 h
[7] = Drug degradation in rat hepatocytes assessed as 5-hydroxy-indazole formation at 10 uM up to 120 mins by LC-MS/MS analysis; assay type: ADME, cell-based, Hepatocyte; details: 2 h
[8] = Drug degradation in dog hepatocytes assessed as 5-hydroxy-indazole formation at 10 uM up to 120 mins by LC-MS/MS analysis; assay type: ADME, cell-based, Canis lupus familiaris, Hepatocyte; details: 2 h
[9] = Solubility of the compound in phosphate buffer at pH 7.4 using liquid sample at 20 degreeC; assay type: physicochemical
How it was run: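 Solubility measured in 0.1 M phosphate buffer at pH 7.4 and 20 °C, starting from a 10 mM DMSO stock solution.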

[10] = Solubility of the compound in phosphate buffer at pH 7.4 using solid sample at 23 degreeC; assay type: physicochemical
How it was run: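 Solubility measured in 0.1 M phosphate buffer at pH 7.4 and 23 °C, starting from crystalline solid.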

[11] = Intrinsic clearance in Wistar Han rat hepatocytes assessed per 10^6 cells; assay type: ADME, cell-based, Hepatocyte; details: read-out: CLH
[12] = Clearance in Wistar Han rat at 1 umol/kg, iv administered as bolus dose by LC-MS/MS analysis; assay type: ADME, organism-based; details: in vivo
[13] = Volume of distribution at steady state in Wistar Han rat at 1 umol/kg, iv administered as bolus dose by LC-MS/MS analysis; assay type: ADME, organism-based; details: in vivo, read-out: Vdss
[14] = Terminal half life in Wistar Han rat 1 umol/kg, iv administered as bolus dose by LC-MS/MS analysis; assay type: ADME, organism-based; details: in vivo, read-out: beta t1/2 (converted)
[15] = Oral bioavailability in Wistar Han rat administered via gavage by LC-MS/MS analysis; assay type: ADME, organism-based; details: in vivo
[16] = Thermodynamic solubility of the compound in human intestinal fluid; assay type: physicochemical; details: read-out: Therm_solubility
[17] = tested on: Lung; assay: Drug uptake in Wistar Han rat lung at 0.1 umol/kg, administered as dry powder inhalation after 4 hrs by LC-MS/MS analysis; assay type: ADME; details: in vivo, inhaled_or_intranasal
[18] = tested on: Lung; assay: Drug uptake in Wistar Han rat lung at 0.1 umol/kg, administered as dry powder inhalation after 24 hrs by LC-MS/MS analysis; assay type: ADME, tissue-based; details: in vivo, inhaled_or_intranasal
[19] = AUC (0 to infinity) in Wistar Han rat lung at 0.1 umol/kg, administered as dry powder inhalation by LC-MS/MS analysis; assay type: ADME; design: dose 0.1 umol/kg, route respiratory (INHALATION), time infinity; details: inhaled or intranasal
[20] = Apparent terminal half life in Wistar Han rat lung at 0.1 umol/kg, administered as dry powder inhalation by LC-MS/MS analysis; assay type: ADME; details: inhaled or intranasal, read-out: betat1/2(app) (converted)
[21] = Mean residence time in Wistar Han rat lung at 0.1 umol/kg, administered as dry powder inhalation by LC-MS/MS analysis; assay type: ADME, tissue-based; details: inhaled or intranasal
[22] = Cmax in Wistar Han rat plasma at 0.1 umol/kg, administered as dry powder inhalation by LC-MS/MS analysis; assay type: ADME; design: dose 0.1 umol/kg, route respiratory (INHALATION); details: inhaled or intranasal
[23] = tested on: Rattus norvegicus; assay: Toxicity in inhaled CRL:CD Sprague Dawley rat model of sephadex induced lung edema assessed as induction of thymic involution administered once per day for 3 days; details: in vivo, inhaled_or_intranasal, 72 h
How it was run: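 Thymic involution scored in the same Sephadex-challenged rats dosed by inhalation, as a sensitive marker of systemic GR agonism.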

SMILES | hepatocyte CLint [1] | chromatographic logD [2] | solubility [9] | also measured
C[C@H](NC(=O)C(C)(F)F)[C@H](Oc1ccc2c(cnn2-c2ccc(F)cc2)c1)c1ccc2c(c1)COCO2 | 20 µL/min/1e6 cells | 5.4 |  | 
C[C@H](NC(=O)C(C)(F)F)[C@H](Oc1ccc2c(cnn2-c2cccc([14C](=O)N[C@@H]3CCOC3)c2)c1)c1ccc2c(c1)OCCO2 |  |  |  | Drug degradation [3]: Metabolite_Detected; Drug degradation [4]: Metabolite_Detected; Drug degradation [5]: Metabolite_Detected; Drug metabolism [6]: Metabolite_Detected; Drug metabolism [7]: Metabolite_Detected; Drug metabolism [8]: Metabolite_Detected
C[C@H](NC(=O)C(C)(F)F)[C@H](Oc1ccc2c(cnn2-c2cccc(C(=O)N3CCC[C@@H]3C(N)=O)c2)c1)c1ccccc1 | < 2.7 µL/min/1e6 cells | 3.3 | 36 µM (≈ 20.7 µg/mL) | 
C[C@H](NC(=O)C(F)(F)F)[C@H](Oc1ccc2c(cnn2-c2ccc(F)cc2)c1)c1cccc(O)c1 | 33 µL/min/1e6 cells | 5 |  | 
C[C@H](NC(=O)C(F)(F)F)[C@H](Oc1ccc2c(cnn2-c2ccc(F)cc2)c1)c1ccccc1 | < 2.1 µL/min/1e6 cells | 6.1 |  | 
C[C@H](NC(=O)C(C)(F)F)[C@H](Oc1ccc2c(cnn2-c2cccc(C(=O)NC3CCS(=O)(=O)C3)c2)c1)c1ccccc1 (some centres undefined) | < 2.7 µL/min/1e6 cells | 3.8 | 1 µM (≈ 0.597 µg/mL) | solubility thermodynamic [10]: 0.34 µM (≈ 0.203 µg/mL)
C[C@H](NC(=O)C(C)(F)F)[C@H](Oc1ccc2c(cnn2-c2cccc(C(=O)N3CCC[C@H]3C(N)=O)c2)c1)c1ccccc1 |  | 3.3 | 85 µM (≈ 48.9 µg/mL) | 
C[C@H](NC(=O)C(C)(F)F)[C@H](Oc1ccc2c(cnn2-c2cccc(C(=O)NCc3cccnc3)c2)c1)c1ccc2c(c1)OCOC2 | 21 µL/min/1e6 cells | 3.6 | < 0.1 µM | solubility thermodynamic [10]: 0.02 µM (≈ 0.0126 µg/mL); hepatocyte CLint [11]: 25 µL/min/1e6 cells; clearance [12]: 73 mL/min/kg; Vd [13]: 0.81 L/kg; half-life [14]: 6 min; bioavailability [15]: 0.3%; solubility thermodynamic [16]: 1.3 µM (≈ 0.816 µg/mL); Drug uptake [17]: 41 %ID; Drug uptake [18]: 8.6 %ID; AUC(0-inf) [19]: 190 µM·h; half-life [20]: 540 min; MRT [21]: 10 h; Cmax [22]: 12 nM; ED25 [23]: 27 µg/kg

Second part, led by results:

hepatocyte CLint [1] | chromatographic logD [2] | solubility [9] | SMILES | also measured
9.7 µL/min/1e6 cells | 2.9 | 19 µM (≈ 12 µg/mL) | C[C@H](NC(=O)C(C)(F)F)[C@H](Oc1ccc2c(cnn2-c2cccc(C(=O)N3CCC[C@@H]3C(N)=O)c2)c1)c1ccc2c(c1)OCOC2 | 
< 2.7 µL/min/1e6 cells |  |  | C[C@H](NC(=O)C(F)(F)F)[C@H](Oc1ccc2c(cnn2-c2ccc(F)cc2)c1)c1cccc(OS(=O)(=O)O)c1 | 
14 µL/min/1e6 cells | 5.7 |  | C[C@H](NC(=O)C(C)(F)F)[C@H](Oc1ccc2c(cnn2-c2ccc(F)cc2)c1)c1ccc2c(c1)OCC2 | 
11 µL/min/1e6 cells | 2.9 | 47 µM (≈ 29.8 µg/mL) | C[C@H](NC(=O)C(C)(F)F)[C@H](Oc1ccc2c(cnn2-c2cccc(C(=O)N3CCC[C@@H]3C(N)=O)c2)c1)c1ccc2c(c1)OCCO2 | 
20 µL/min/1e6 cells | 3.4 |  | CCCC1O[C@@H]2C[C@H]3[C@@H]4CCC5=CC(=O)C=C[C@]5(C)[C@H]4[C@@H](O)C[C@]3(C)[C@]2(C(=O)CO)O1 (some centres undefined) [BUDESONIDE] | 
